The source made the active and inactive calls. The rule behind the calls is not given here.
Key:
THP-1 [1] = assay: Effect on CCL2 gene expression in THP1 cells treated with Aspergillus fumigatus hyphae by RT-PCR; type: functional, Homo sapiens
In short: (§1)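 THP-1 cells PMA-primed and exposed to hyphal fragments (E:T 10:1) with or without 0.1 μg/ml VRC. One-step RT-PCR on 0.5 μg total RNA with M-MuLV: 48°C 30 min, then 30 cycles of 94°C 15 s, 53°C 30 s, 72°C 1 min. Products run on 1.5% agarose and quantified by densitometry after normalisation to an internal control; three independent experiments.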

THP-1 [2] = assay: Increase in IL1-beta production in THP1 cells stimulated with Aspergillus fumigatus hyphae at 0.1 ug/ml after 6 hrs; type: functional, cell-based; details: Homo sapiens
In short: (§2)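 PMA-primed THP-1 cells (1 × 10^6/ml) incubated 6 h at 37°C with hyphal fragments (E:T 10:1) with or without 0.1 μg/ml VRC. Supernatant IL-1β, TNF-α, IL-12, MCP-1 and MIP-1β measured by sandwich ELISA in duplicate at 450/540 nm. Five independent experiments, means ± SEM; ANOVA with Dunnett's test against untreated cells.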

THP-1 [3] = assay: Effect on IL1R1 gene expression in THP1 cells treated with Aspergillus fumigatus hyphae after 6 hrs by cDNA array hybridization; type: functional, Homo sapiens
In short: (§3)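 THP-1 cells primed with 10 ng/ml PMA for 6 h, rested 22 h, then exposed 6 h at 37°C to sonicated, nonviable AF 4215 hyphal fragments (E:T 10:1) with or without 0.1 μg/ml VRC. Total RNA (4 μg) reverse-transcribed to biotin-labelled cDNA and hybridised to a 96-gene inflammatory cytokine/receptor nylon array. Chemiluminescent read-out normalised to GAPDH; fold change against untreated cells; >2.5-fold counted significant; three independent arrays.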

THP-1 [4] = assay: Effect on IL11 gene expression in THP1 cells treated with Aspergillus fumigatus hyphae after 6 hrs by cDNA array hybridization; type: functional, Homo sapiens; in short: as §3
THP-1 [5] = assay: Effect on CCL20 gene expression in THP1 cells treated with Aspergillus fumigatus hyphae after 6 hrs by cDNA array hybridization relative to control; type: functional, Homo sapiens; in short: as §3
THP-1 [6] = assay: Decrease in MIP1-beta production in THP1 cells stimulated with Aspergillus fumigatus hyphae at 0.1 ug/ml after 6 hrs; type: functional, cell-based; details: Homo sapiens; in short: as §2
THP-1 [7] = assay: Effect on IL12A gene expression in THP1 cells treated with Aspergillus fumigatus hyphae after 6 hrs by cDNA array hybridization; type: functional, Homo sapiens; in short: as §3
THP-1 [8] = assay: Effect on CCL2 gene expression in THP1 cells treated with Aspergillus fumigatus hyphae after 6 hrs by cDNA array hybridization relative to control; type: functional, Homo sapiens; in short: as §3
THP-1 [9] = assay: Effect on CXCL6 gene expression in THP1 cells treated with Aspergillus fumigatus hyphae after 6 hrs by cDNA array hybridization relative to control; type: functional, Homo sapiens; in short: as §3
THP-1 [10] = assay: Decrease in MCP1 production in THP1 cells stimulated with Aspergillus fumigatus hyphae at 0.1 ug/ml after 6 hrs; type: functional, cell-based; details: Homo sapiens; in short: as §2
THP-1 [11] = assay: Effect on CCL15 gene expression in THP1 cells treated with Aspergillus fumigatus hyphae after 6 hrs by cDNA array hybridization relative to control; type: functional, Homo sapiens; in short: as §3
THP-1 [12] = assay: Effect on TNFA gene expression in THP1 cells treated with Aspergillus fumigatus hyphae by RT-PCR; type: functional, Homo sapiens; in short: as §1
THP-1 [13] = assay: Effect on CCL3 gene expression in THP1 cells treated with Aspergillus fumigatus hyphae after 6 hrs by cDNA array hybridization relative to control; type: functional, Homo sapiens; in short: as §3
CCL16 (Homo sapiens) = assay: Effect on CCL16 gene expression in THP1 cells treated with Aspergillus fumigatus hyphae after 6 hrs by cDNA array hybridization relative to control
THP-1 [14] = assay: Effect on CCL7 gene expression in THP1 cells treated with Aspergillus fumigatus hyphae after 6 hrs by cDNA array hybridization relative to control; type: functional, Homo sapiens; in short: as §3
THP-1 [15] = assay: Increase in IL12 production in THP1 cells stimulated with Aspergillus fumigatus hyphae at 0.1 ug/ml after 6 hrs; type: functional, cell-based; details: Homo sapiens; in short: as §2
THP-1 [16] = assay: Effect on CCL21 gene expression in THP1 cells treated with Aspergillus fumigatus hyphae after 6 hrs by cDNA array hybridization relative to control; type: functional, Homo sapiens; in short: as §3
THP-1 [17] = assay: Effect on CXCL13 gene expression in THP1 cells treated with Aspergillus fumigatus hyphae after 6 hrs by cDNA array hybridization relative to control; type: functional, Homo sapiens; in short: as §3
THP-1 [18] = assay: Effect on CCL5 gene expression in THP1 cells treated with Aspergillus fumigatus hyphae after 6 hrs by cDNA array hybridization relative to control; type: functional, Homo sapiens; in short: as §3
THP-1 [19] = assay: Increase in TNFalpha production in THP1 cells stimulated with Aspergillus fumigatus hyphae at 0.1 ug/ml after 6 hrs; type: functional, cell-based; details: Homo sapiens; in short: as §2
THP-1 [20] = assay: Effect on CCL4 gene expression in THP1 cells treated with Aspergillus fumigatus hyphae by RT-PCR; type: functional, Homo sapiens; in short: as §1
Aspergillus fumigatus [21] = assay: Antifungal activity against Aspergillus fumigatus hyphae assessed as hyphal damage at 0.1 ug/ml after 6 hrs by XTT assay; type: functional
In short: (§4)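 A. fumigatus AF 4215 hyphae grown 16 h at 37°C in yeast nitrogen base with 2% glucose, then medium changed to RPMI 1640 + 10% heat-inactivated FCS. PMA-induced THP-1 cells added at E:T 10:1, VRC at 0.1 μg/ml, or both, 6 h at 37°C, 5% CO2. THP-1 lysed with water. XTT 0.25 mg/ml plus coenzyme Q0 40 μg/ml, 1 h. OD 450/690 nm; damage = (1 − X/C)×100 against hyphae-only wells; duplicates.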

THP-1 [22] = assay: Effect on CCL4 gene expression in THP1 cells treated with Aspergillus fumigatus hyphae after 6 hrs by cDNA array hybridization relative to control; type: functional, Homo sapiens; in short: as §3
Aspergillus fumigatus [23] = assay: Antifungal activity against Aspergillus fumigatus hyphae incubated with THP1 cells assessed as hyphal damage at 0.1 ug/ml after 6 hrs by XTT assay; type: functional, THP-1; in short: as §4
THP-1 [24] = assay: Effect on IL16 gene expression in THP1 cells treated with Aspergillus fumigatus hyphae after 6 hrs by cDNA array hybridization; type: functional, Homo sapiens; in short: as §3
THP-1 [25] = assay: Effect on IL12B gene expression in THP1 cells treated with Aspergillus fumigatus hyphae after 6 hrs by cDNA array hybridization; type: functional, Homo sapiens; in short: as §3
THP-1 [26] = assay: Effect on IFN-gamma gene expression in THP1 cells treated with Aspergillus fumigatus hyphae after 6 hrs by cDNA array hybridization; type: functional, Homo sapiens; in short: as §3
THP-1 [27] = assay: Effect on TNFA gene expression in THP1 cells treated with Aspergillus fumigatus hyphae after 6 hrs by cDNA array hybridization; type: functional, Homo sapiens; in short: as §3
THP-1 [28] = assay: Effect on CCL11 gene expression in THP1 cells treated with Aspergillus fumigatus hyphae after 6 hrs by cDNA array hybridization relative to control; type: functional, Homo sapiens; in short: as §3
THP-1 [29] = assay: Effect on TGFB1 gene expression in THP1 cells treated with Aspergillus fumigatus hyphae after 6 hrs by cDNA array hybridization; type: functional, Homo sapiens; in short: as §3

C[C@@H](c1ncncc1F)[C@](O)(Cn1cncn1)c1ccc(F)cc1F [VORICONAZOLE]
Fold change (THP-1 [1]): -3
Activity (THP-1 [2]): Active
Fold change (THP-1 [3]): 6.3
Fold change (THP-1 [4]): 6.4
Fold change (THP-1 [5]): -2.5
Activity (THP-1 [6]): Active
Fold change (THP-1 [7]): -3.3
Fold change (THP-1 [8]): -2.4
Fold change (THP-1 [9]): 3.5
Activity (THP-1 [10]): Active
Fold change (THP-1 [11]): 10.1
Fold change (THP-1 [12]): 2.6
Fold change (THP-1 [13]): 19.3
Fold change (CCL16 (Homo sapiens)): 0.04
Fold change (THP-1 [14]): 11.3
Activity (THP-1 [15]): Active
Fold change (THP-1 [16]): -2.6
Fold change (THP-1 [17]): 7
Fold change (THP-1 [18]): 17.7
Activity (THP-1 [19]): Active
Fold change (THP-1 [20]): 4
Activity (Aspergillus fumigatus [21]): 26.77%
Fold change (THP-1 [22]): 5.2
Activity (Aspergillus fumigatus [23]): 42.11%
Fold change (THP-1 [24]): -7.7
Fold change (THP-1 [25]): -6
Fold change (THP-1 [26]): 3.3
Fold change (THP-1 [27]): 3.1
Fold change (THP-1 [28]): 2.5
Fold change (THP-1 [29]): 5.9

From ChEMBL document CHEMBL1142076, “Expression of immunomodulatory genes in human monocytes induced by voriconazole in the presence of Aspergillus fumigatus” (2007)
